The compounds below were run on RBL-2H3 (assay: Inhibition of IgE receptor/FcERI mediated leukotriene release from rat RBL-2H3 cells).
Format: functional, cell-based
How it was run: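 RBL-2H3 rat mast cells were sensitized with monoclonal anti-DNP IgE ([…]) for 1 h at 37 °C, washed to remove unbound IgE, and overlaid with PIPES-buffered saline containing 1 mM CaCl2. Cells were preincubated with compound or vehicle, then challenged with 20 ng/mL DNP-BSA for 30 min at 37 °C and centrifuged at 200g for 10 min at 4 °C. LTC4 was measured in cell-free supernatants and reported as IC50.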

SMILES | IC50 [µM]
C[C@@H](/N=C(\S)Nc1ccccn1)c1cccc2ccccc12 | > 100
C[C@H](/N=C(\S)Nc1nc2ccccc2s1)c1cccc2ccccc12 | > 100
COc1cc2ncnc(Nc3cc(Br)c(O)c(Br)c3)c2cc1OC | 6.8
Cc1cccc2sc(N/C(S)=N/[C@@H](C)c3cccc4ccccc34)nc12 | > 100
C[C@H](/N=C(\S)Nc1ccccn1)c1cccc2ccccc12 | > 100
C[C@H](/N=C(\S)Nc1ccc(Br)cn1)c1cccc2ccccc12 | > 100
C[C@@H](/N=C(\S)Nc1ccc(Cl)cn1)c1cccc2ccccc12 | > 100
Oc1ccc(CC/N=C(\S)Nc2ccc(Cl)cn2)cc1 | 12.6
Oc1ccc(CC/N=C(\S)Nc2ccccn2)cc1 | 8.5
S=C(NCCc1c[nH]c2ccccc12)Nc1ccc(Cl)cn1 | 4.9
C[C@@H](/N=C(\S)Nc1nc2ccccc2s1)c1cccc2ccccc12 | 18.9
Cc1cccc2sc(N/C(S)=N/[C@H](C)c3cccc4ccccc34)nc12 | > 100
S=C(NCCc1c[nH]c2ccccc12)Nc1ccc(Br)cn1 | 6.1
Oc1ccc(CC/N=C(\S)Nc2ccc(Br)cn2)cc1 | 16.8

Results, then the compound that gave them:

IC50 [µM] | SMILES
0.002 | CCOC(=O)Cc1csc(/N=C(\S)N[C@H](C)c2cccc3ccccc23)n1
> 100 | Cc1cc(C)nc(N/C(S)=N/[C@@H](C)c2cccc3ccccc23)c1
> 100 | Cc1ccc(N/C(S)=N/[C@@H](C)c2cccc3ccccc23)nc1
> 100 | COc1ccc2nc(/N=C(\S)N[C@H](C)c3cccc4ccccc34)sc2c1
> 100 | Cc1cc(C)nc(N/C(S)=N/[C@H](C)c2cccc3ccccc23)c1
0.005 | Cc1ccc(N/C(S)=N/[C@H](C)c2cccc3ccccc23)nc1
> 100 | C[C@@H](/N=C(\S)Nc1nccs1)c1cccc2ccccc12
1.6 | Cc1cccc(N/C(S)=N/[C@@H](C)c2cccc3ccccc23)n1
> 100 | C[C@H](/N=C(\S)Nc1nccs1)c1cccc2ccccc12
25.9 | Cc1csc(N/C(S)=N/[C@H](C)c2cccc3ccccc23)n1
83.2 | Cc1csc(N/C(S)=N/[C@@H](C)c2cccc3ccccc23)n1
0.002 | CCOC(=O)Cc1csc(/N=C(\S)N[C@@H](C)c2cccc3ccccc23)n1
